Screening results as filed in PubChem BioAssay.
In the library only some 2.3% were active in any assay of this set; here they are far more common.
PAFAH1B3 FP inh: blocks human PAF acetylhydrolase 1B catalytic subunit 3 | Q15102 | actives 0.28% (n = 340,000) | inhibition, % at 3.39 µM | recombinant PAFAH1B3, FP-rhodamine probe, fluorescence polarization | AID 492972;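 active = inhibition above the screen-wide average of all tested compounds plus 3 SD, cut at about 25% in these data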;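 also: 0% = enzyme with DMSO only and 100% = wells lacking PAFAH1B3 protein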
Target sequence (Q15102 whole entry, looked up): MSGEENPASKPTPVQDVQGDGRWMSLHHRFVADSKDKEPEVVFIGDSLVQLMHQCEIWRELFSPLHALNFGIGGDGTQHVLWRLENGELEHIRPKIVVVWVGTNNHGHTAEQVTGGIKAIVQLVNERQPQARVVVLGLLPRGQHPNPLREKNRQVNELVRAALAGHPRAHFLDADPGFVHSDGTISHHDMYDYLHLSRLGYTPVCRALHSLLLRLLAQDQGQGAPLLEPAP
PAFAH2 FP inh: PAFAH2 (human) inhibition | Q99487 | recombinant PAFAH2, FP-rhodamine activity probe, fluorescence polarization | inhibition, % at 3.39 µM | actives 0.99% (n = 340,000) | AID 492956;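 active = inhibition above the mean over all tested compounds plus 3 SD, cut at about 30% in these data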;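 also: inhibitors block probe labeling of enzyme so polarization drops; 0% = enzyme with DMSO and 100% = wells lacking PAFAH2 protein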
TDP2 absorb: TDP2 (human) inhibition, absorbance primary screen | inhibition, % at 12.8 µM | actives 0.34% (n = 370,000) | recombinant TDP2, T5PNP hydrolysis, p-nitrophenol absorbance 415 nm | AID 720702;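 active = inhibition above the mean of all tested compounds plus 3 SD, set per campaign, cut at about 25% in these data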;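 also: 0% = DMSO with enzyme and 100% = buffer with substrate but no TDP2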
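Test system: Human TDP2 enzyme | Reagent: 5 mM T5PNP | Compound dosing: 12.8 µM single point, 1% DMSO | Incubation: Enzyme reaction with compound for 2 h at 37 °C | Technique: p-Nitrophenol epi absorbance | Read-out: % inhibition relative to enzyme-containing and enzyme-free wells | Benchmarks: High control without enzyme, low control DMSO plus TDP2 | Replicates: Singlicate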
PAFAH1B2 FP inh: inhibitors of human PAFAH1B2; AID 492953; recombinant PAFAH1B2, FP-rhodamine activity probe, fluorescence polarization; P68402; inhibition, % at 3.39 µM; actives 1.2% (n = 340,000);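 active = inhibition above the mean of all tested compounds plus 3 SD, cut at about 24% in these data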;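 also: 0% = enzyme with DMSO and 100% = wells lacking PAFAH1B2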
Target sequence (P68402 whole entry, looked up): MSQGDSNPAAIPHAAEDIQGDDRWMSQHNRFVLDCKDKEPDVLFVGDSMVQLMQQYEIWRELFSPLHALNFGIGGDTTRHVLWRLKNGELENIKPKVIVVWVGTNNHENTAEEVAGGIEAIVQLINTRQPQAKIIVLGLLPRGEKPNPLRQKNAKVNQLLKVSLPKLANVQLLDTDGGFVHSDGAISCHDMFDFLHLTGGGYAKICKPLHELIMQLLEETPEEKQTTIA
Apaf-1 inh: human Apaf-1 inhibition | AID 489030 | actives 0.71% (n = 330,000) | reconstituted apoptosome caspase-3 activity, DEVD-Rh110 fluorescence | inhibition, % at 20 µM; active = inhibition of at least 40% at 20 µM;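 also: plate controls were DMSO wells for no effect and DEVD-CHO caspase inhibitor wells for full effect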
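Material: cell-free apoptosome with Apaf-1, procaspase-3 and caspase-9; Buffer or medium: Hepes pH 7.5 with detergent and BSA; Reagent: cytochrome c trigger plus (Z-DEVD)2-Rh110 caspase-3 substrate; Times: compound with Apaf-1, dATP, procaspase-3 30 min, then 50 min reaction, room temperature; Technique: Rh110 fluorescence intensity.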
* marks the source's active call; other numbers are inactive results; x = not tested or not shown.

SMILES	PAFAH1B3 FP inh	PAFAH2 FP inh	TDP2 absorb	PAFAH1B2 FP inh	Apaf-1 inh
O=C(CCc1nnc(CCCc2ccccc2)o1)NCCc1ccccc1	-1.1	1.2	-9.4	24.4*	10.6
Cn1c(=O)oc2cc(S(=O)(=O)NCCC(=O)NCCc3ccc(Cl)cc3)ccc21	1.5	-4.0	-18.1	32.0*	-3.6
Cc1ccc(CSc2nnc(CNc3ccc(F)cc3)o2)cc1	1.6	6.5	-2.0	25.9*	16.7
CC(C)CC(=O)c1c(O)cc(O)c2c1OC1=C(C(=O)C(C)(C)C(=O)C1(C)C)C2CC(C)C (stereo not drawn)	x	x	-2.8	x	x
CC1CN(c2ccc([N+](=O)[O-])c(NCCOc3ccccc3)c2)CC(C)N1 (stereo not drawn)	0.2	3.9	-6.8	2.4	21.7
O=c1cc(CSc2ccc(S(=O)(=O)N3CCCCC3)cn2)nc2sccn12	9.0	5.7	5.2	25.0*	-4.4
CC1=NN(c2ccc(C(=O)O)cc2)C(=O)/C1=C/c1ccc(-c2ccccc2F)o1	14.8	10.5	x	5.2	57.7*
Cc1nn(CCC(=O)NNC(=O)NCc2ccccc2)c(C)c1[N+](=O)[O-]	x	x	-2.0	x	x
C=CCn1c(SCc2ccc(Cl)cc2)nc2c1c(=O)[nH]c(=O)n2C	8.5	6.3	-1.0	25.2*	-0.2
C#CCOCCOCCOCCNc1nc(N2CCN(C(=O)[C@H](CCC(=O)O)n3cc(C(N)CC(C)C)nn3)CC2)nc(N2CCN(C(=O)[C@H](Cc3cc4ccccc4[nH]3)n3cc(C(N)CC(C)C)nn3)CC2)n1 (stereo partly drawn)	8.6	-1.7	x	0.6	-3.4
CC(=O)c1ccc(NC(=O)c2ccc3nc(-c4ccco4)c(-c4ccco4)nc3c2)cc1	23.1	15.3	x	6.4	51.9*
COc1ccccc1CNC(=O)COC(=O)c1ccc(C(=O)c2ccccc2)cc1	-7.7	-5.7	2.4	46.9*	13.4
CCOc1ccc(-n2c(SCC(=O)c3ccccc3Cl)nnc2-c2ccncc2)cc1	x	x	-4.2	x	x
O=S1(=O)c2ccc(N3CCSCC3)cc2Oc2ccccc2CN1Cc1cn(Cc2ccc(F)cc2)nn1	x	x	-8.8	x	x
CCN(CC(=O)NCc1cccs1)C(=O)CCCOc1ccccc1	7.4	-4.9	-4.0	5.5	18.9
O=C(COC(=O)c1ccccn1)NC12CC3CC(CC(C3)C1)C2	5.6	0.3	6.4	7.0	-3.6
O=C(OCC(=O)N1CCN(C(=O)c2ccco2)CC1)c1cc(-c2ccco2)nc2ccccc12	2.8	51.8*	x	4.8	11.1
CN1c2ccccc2C(C)(C)C12C=Cc1cc(O)ccc1O2 (stereo not drawn)	-17.1	-9.9	0.2	-9.2	10.1
COCCn1c(N)c(C(=O)NCc2cccs2)c2nc3ccccc3nc21	20.6	6.6	23.4	3.8	95.2*
COc1cc(C(=O)OCC2CC(c3ccccc3)=NO2)cc(OC)c1OC (stereo not drawn)	2.9	-0.6	4.4	4.7	8.7
C#CCOCCOCCOCCNc1nc(N2CCN(C(=O)[C@H]([C@@H](C)CC)n3cc([C@@H](N)Cc4ccc(O)cc4)nn3)CC2)nc(N2CCN(C(=O)[C@H](Cc3cc4ccccc4[nH]3)n3cc([C@@H](N)C(C)CC)nn3)CC2)n1 (stereo partly drawn)	x	x	x	x	49.1*
O=C(CSc1nnc(-c2ccccc2)n1-c1ccccc1)c1ccc[nH]1	3.8	-2.3	-8.3	12.7	1.2
CC(C)NC(=O)COC(=O)/C=C/c1ccco1	3.8	22.1	1.0	-0.7	-9.9
CN(Cc1ccccc1)C(=O)OCc1cn(Cc2ccccc2)nn1	x	x	7.5	x	x
CCCc1cc(=O)[nH]c(SCC(=O)Nc2cc(S(=O)(=O)N3CCCCC3)ccc2C)n1	14.8	-2.3	1.3	24.2*	-10.1
NC1=NC(=O)/C(=C/c2cc(Br)c(O)c(Br)c2)S1	33.7*	9.9	-2.4	-3.3	6.8
CCCCCCSc1ccc(-c2nc3ccc(C)cn3c2NCc2ccccc2)cc1	-0.7	8.7	-1.8	2.8	32.5
O=S(=O)(O)c1cc(O)c2c(O)c(N=Nc3cc(Cl)ccc3O)c(S(=O)(=O)O)cc2c1	35.4*	48.6*	x	33.7*	9.2
Cc1c(C)n(Cc2ccc(-c3ccccc3C(=O)O)cc2)c2ccc(C(=O)N[C@@H](C)c3ccc(Br)cc3)cc12	x	x	3.2	x	x
O=C(COC(=O)c1ccc(O)cc1)Nc1ccc(N2CCCCC2)cc1	4.1	59.5*	3.9	4.5	17.3
